Data taken from ChEMBL document CHEMBL1131289, “2-Nitrophenylcarbamoyl-(S)-prolyl-(S)-3-(2-naphthyl)alanyl-N-benzyl-N - methylamide (SDZ NKT 343), a potent human NK1 tachykinin receptor antagonist with good oral analgesic activity in chronic pain models” (J Med Chem, 1998).

Key:
Substance-P receptor [1] = molecular target: Substance-P receptor (Homo sapiens, UniProt P25103); assay: In vitro binding affinity towards Tachykinin receptor 1 by measuring its ability to displace [3H]SP (0.6 nM) binding to membranes from Cos-7 cells transiently transfected with the hNK-1R; type: cell membranes
Substance-P receptor [2] = molecular target: T1, Substance-P receptor (Cavia porcellus, UniProt P30547); assay: Tested for Tachykinin receptor 1 […] activity by measuring its ability to inhibit contractions evoked by [Sar9,Met(O2)11]-SP (4 nM) in guinea pig ileum; type: functional, tissue-based
Procedure, shortened: (§1)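 Guinea pig ileum contracted by [Sar9Met(O2)11]SP (4.0 nM), repeated at least five times until stable. Antagonist added 2 min before agonist; at least three concentrations, each tested three times. IC50 read from log10 concentration–response curve; mean ± SEM of three separate experiments.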

Cavia porcellus [3] = assay: In vivo inhibition of hyperalgesia at 30 mg/kg po dose and 3h after dosing in guinea pig; type: functional
Procedure, shortened: (§2)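 Guinea pigs got 1% carrageenan (100 μL) intraplantar in one hind paw. Mechanical hyperalgesia was read 24 h later, before dosing. Compound was given orally at 30 mg/kg in 10% DMSO in 1% tragacanth or as a microemulsion. Readings were taken at intervals up to 6 h, and the value is percentage reversal of predose hyperalgesia.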

Substance-P receptor [4] = molecular target: T1, Substance-P receptor; assay: Tachykinin receptor 1 antagonistic activity as inhibition of contractions evoked by 4 nM [Sar9,Met(O2)11]-SP in guinea pig ileum; type: functional, tissue-based; procedure, shortened: as §1
Cavia porcellus [5] = assay: The compound was evaluated for its %inhibition of hyperalgesia at 30 mg/kg po dose and 1 hr after dosing; type: functional; procedure, shortened: as §2
Cavia porcellus [6] = species on record: Cavia porcellus; assay: The effective dose of compound used to inhibit 30% of hyperalgesia in guinea pig; type: functional
Procedure, shortened: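 Hyperalgesia was induced in guinea pigs with intraplantar 1% carrageenan (100 μL) in one hind paw. Mechanical hyperalgesia was assessed 24 h later, then oral doses were given in 10% DMSO/1% tragacanth or a microemulsion. ED30, the dose giving 30% inhibition of hyperalgesia, was taken from dose–response data 3 h after dosing (n = 3).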

Substance-P receptor (Homo sapiens, UniProt P25103), sequence (P25103 whole entry): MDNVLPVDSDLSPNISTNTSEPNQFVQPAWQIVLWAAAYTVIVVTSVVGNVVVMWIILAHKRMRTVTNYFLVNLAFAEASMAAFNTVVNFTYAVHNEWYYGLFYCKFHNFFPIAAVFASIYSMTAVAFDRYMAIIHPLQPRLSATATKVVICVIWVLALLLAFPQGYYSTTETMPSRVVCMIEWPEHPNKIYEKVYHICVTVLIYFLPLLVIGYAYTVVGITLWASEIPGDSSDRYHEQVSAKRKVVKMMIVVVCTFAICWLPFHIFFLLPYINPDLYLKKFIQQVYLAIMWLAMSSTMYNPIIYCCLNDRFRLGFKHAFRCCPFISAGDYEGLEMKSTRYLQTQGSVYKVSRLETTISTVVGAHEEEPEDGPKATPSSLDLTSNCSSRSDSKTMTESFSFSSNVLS
T1 sequence (P30547 whole entry): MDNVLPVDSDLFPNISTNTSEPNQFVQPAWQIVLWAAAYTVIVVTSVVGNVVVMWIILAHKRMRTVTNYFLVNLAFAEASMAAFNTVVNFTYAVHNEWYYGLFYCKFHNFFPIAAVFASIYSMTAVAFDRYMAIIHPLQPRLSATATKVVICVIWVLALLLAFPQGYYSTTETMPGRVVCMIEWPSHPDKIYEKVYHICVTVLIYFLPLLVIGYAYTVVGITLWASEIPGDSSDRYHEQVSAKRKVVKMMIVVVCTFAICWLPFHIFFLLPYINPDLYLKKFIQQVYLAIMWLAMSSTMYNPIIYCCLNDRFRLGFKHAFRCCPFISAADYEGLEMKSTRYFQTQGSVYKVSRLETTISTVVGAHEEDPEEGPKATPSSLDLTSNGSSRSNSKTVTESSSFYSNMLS

Row | SMILES | Ki (Substance-P receptor [1]) | also measured
1 | CN(Cc1ccccc1)C(=O)[C@H](Cc1ccc(-c2ccccc2)cc1)NC(=O)[C@@H]1CCCN1/C(S)=N/Cc1ccccc1Cl | 7.2 nM | –
2 | CN(Cc1ccccc1)C(=O)[C@H](CCc1ccccc1)NC(=O)[C@@H]1CCCN1/C(S)=N/Cc1ccccc1Cl | – | IC50 (Substance-P receptor [1]): 206 nM
3 | CN(Cc1ccccc1)C(=O)[C@H](Cc1ccc2ccccc2c1)NC(=O)[C@@H]1CCCN1C(=O)Nc1ccccc1O | 2.6 nM | –
4 | CN(Cc1ccccc1)C(=O)[C@@H](NC(=O)[C@@H]1CCCN1C(=S)NCc1ccccc1Cl)C(c1ccccc1)c1ccccc1 | 29.4 nM | –
5 | CN(Cc1ccccc1)C(=O)[C@H](Cc1ccc(Cl)c(Cl)c1)NC(=O)[C@@H]1CCCN1/C(S)=N/Cc1ccccc1Cl | 5 nM | –
6 | CN(Cc1ccccc1)C(=O)[C@H](Cc1ccccc1)NC(=O)[C@@H]1CCCN1C(=O)NCc1ccccc1Cl | – | IC50 (Substance-P receptor [1]): 590 nM
7 | CN(Cc1ccccc1)C(=O)[C@H](Cc1ccccc1)NC(=O)[C@@H]1CCCN1/C(S)=N/Cc1ccccc1 | 1010 nM | –
8 | CC(=O)Nc1ccccc1NC(=O)N1CCC[C@H]1C(=O)N[C@@H](Cc1ccc2ccccc2c1)C(=O)N(C)Cc1ccccc1 | – | IC50 (Substance-P receptor [2]): 7.5 nM
9 | CN(Cc1ccccc1)C(=O)[C@H](Cc1ccc2ccccc2c1)NC(=O)[C@@H]1CCCN1C(=O)Nc1ccccc1 | 0.88 nM | inhibition in vivo at 30 mg/kg (Cavia porcellus [3]): 26%; IC50 (Substance-P receptor [4]): 5 nM
10 | CN(Cc1ccccc1)C(=O)[C@H](Cc1ccc2ccccc2c1)NC(=O)[C@@H]1CCCN1C(=O)Nc1cccc([N+](=O)[O-])c1 | 2.3 nM | –
11 | CN(Cc1ccccc1)C(=O)[C@H](Cc1ccc2ccccc2c1)NC(=O)[C@@H]1CCCN1C(=O)Nc1ccc(F)cc1 | 2.2 nM | IC50 (Substance-P receptor [4]): 17.3 nM
12 | CN(Cc1ccccc1)C(=O)[C@H](Cc1ccccc1)NC(=O)[C@@H]1CCCN1C(=S)NCc1ccccc1F | – | IC50 (Substance-P receptor [1]): 290 nM
13 | CN(Cc1ccccc1)C(=O)[C@H](Cc1ccccc1)NC(=O)[C@@H]1CCCN1C(=S)NCc1cc(C(F)(F)F)cc(C(F)(F)F)c1 | 78.6 nM | –
14 | CN(Cc1ccccc1)C(=O)[C@H](Cc1ccc2ccccc2c1)NC(=O)[C@@H]1CCCN1C(=O)Nc1ccccc1C(F)(F)F | 18.2 nM | –
15 | CN(Cc1ccccc1)C(=O)[C@@H](Cc1ccccc1)NC(=O)[C@H]1CCCN1/C(S)=N/c1ccccc1Br | – | IC50 (Substance-P receptor [1]): 1000 nM
16 | CN(Cc1ccccc1)C(=O)[C@H](Cc1cccc2ccccc12)NC(=O)[C@@H]1CCCN1/C(S)=N/Cc1ccccc1Cl | 13.7 nM | –
17 | CN(Cc1ccccc1)C(=O)[C@H](Cc1c[nH]c2ccccc12)NC(=O)[C@@H]1CCCN1C(=S)NCc1ccccc1Cl | 16.7 nM | –
18 | CN(Cc1ccccc1)C(=O)[C@H](Cc1ccccc1)NC(=O)[C@@H]1CCCN1/C(S)=N/Cc1ccccc1[N+](=O)[O-] | 77.6 nM | –
19 | CN(Cc1ccccc1)C(=O)[C@H](Cc1ccccc1)NC(=O)[C@@H]1CCCN1C(=N)NCc1ccccc1Cl | 18.5 nM | –
20 | CN(Cc1ccccc1)C(=O)[C@H](Cc1ccc2ccccc2c1)NC(=O)[C@@H]1CCCN1C(=O)Nc1cccc(C(N)=O)c1 | 5 nM | –
21 | CN(Cc1ccccc1)C(=O)[C@H](Cc1ccc2ccccc2c1)NC(=O)[C@@H]1CCCN1C(=O)Nc1cccnc1 | 6.7 nM | IC50 (Substance-P receptor [4]): 4.2 nM; inhibition in vivo at 30 mg/kg (Cavia porcellus [5]): 14%
22 | CN(Cc1ccccc1)C(=O)[C@H](Cc1cn(C)c2ccccc12)NC(=O)[C@@H]1CCCN1/C(S)=N/Cc1ccccc1Cl | 4.7 nM | –
23 | CN(Cc1ccccc1)C(=O)[C@H](Cc1ccc2ccccc2c1)NC(=O)[C@@H]1CCCN1C(=O)Nc1ccccc1F | 3.5 nM | –
24 | CN(Cc1ccccc1)C(=O)[C@H](Cc1ccc2ccccc2c1)NC(=O)[C@@H]1CCCN1C(=O)Nc1ccccc1C(=O)O | 172 nM | –
25 | CN(CCc1ccccc1)C(=O)[C@H](Cc1ccccc1)NC(=O)[C@@H]1CCCN1C(=S)NCc1ccccc1Cl | – | IC50 (Substance-P receptor [1]): 2500 nM
26 | CN(Cc1ccccc1)C(=O)[C@H](Cc1ccc2ccccc2c1)NC(=O)[C@@H]1CCCN1C(=O)Nc1ccccc1CO | 1.7 nM | –
27 | CN(Cc1cc(C(F)(F)F)cc(C(F)(F)F)c1)C(=O)[C@H](Cc1ccccc1)NC(=O)[C@@H]1CCCN1C(=S)NCc1ccccc1Cl | 26.9 nM | –

Row | SMILES | Ki (Substance-P receptor [1]) | also measured
28 | CN(Cc1ccccc1)C(=O)[C@H](Cc1ccc2ccccc2c1)NC(=O)[C@@H]1CCCN1C(=O)Nc1ccccc1C(N)=O | 0.8 nM | ED30 (Cavia porcellus [6]): 15.7 mg/kg; inhibition in vivo at 30 mg/kg (Cavia porcellus [3]): 35%; IC50 (Substance-P receptor [4]): 1.9 nM
29 | CN(Cc1ccccc1)C(=O)[C@H](Cc1ccccc1)NC(=O)[C@@H]1CCCN1/C(S)=N/Cc1ccccc1C(F)(F)F | 27.2 nM | –
30 | COCc1ccccc1NC(=O)N1CCC[C@H]1C(=O)N[C@@H](Cc1ccc2ccccc2c1)C(=O)N(C)Cc1ccccc1 | 1 nM | ED30 (Cavia porcellus [6]): 1.2 mg/kg; inhibition in vivo at 30 mg/kg (Cavia porcellus [3]): 67%; IC50 (Substance-P receptor [4]): 1.2 nM
31 | CN(Cc1ccncc1)C(=O)[C@H](Cc1ccccc1)NC(=O)[C@@H]1CCCN1C(=S)NCc1ccccc1Cl | – | IC50 (Substance-P receptor [1]): 10000 nM
32 | CN(Cc1ccccc1)C(=O)[C@H](Cc1ccc2ccccc2c1)NC(=O)[C@@H]1CCCN1C(=O)Nc1cccc(C#N)c1 | 4.2 nM | inhibition in vivo at 30 mg/kg (Cavia porcellus [3]): 38%; IC50 (Substance-P receptor [4]): 2.6 nM
33 | CN(Cc1ccccc1)C(=O)[C@H](Cc1ccc2ccccc2c1)NC(=O)[C@@H]1CCCN1C(=O)Nc1ccccc1C#N | 1.1 nM | ED30 (Cavia porcellus [6]): 2.1 mg/kg; inhibition in vivo at 30 mg/kg (Cavia porcellus [3]): 42%; IC50 (Substance-P receptor [4]): 1 nM
34 | CN(Cc1ccccc1)C(=O)[C@H](Cc1ccc2ccccc2c1)N(C)C(=O)[C@@H]1CCCN1C(=S)NCc1ccccc1Cl | 1.7 nM | –
35 | CN(Cc1ccccc1)C(=O)[C@@H](Cc1ccccc1)NC(=O)[C@H]1CCCN1C(=S)Nc1ccccc1Cl | – | IC50 (Substance-P receptor [1]): 3200 nM
36 | CN(Cc1ccccc1)C(=O)[C@H](Cc1ccc2ccccc2c1)NC(=O)[C@@H]1CCCN1C(=O)Nc1cccc(F)c1 | 0.7 nM | inhibition in vivo at 30 mg/kg (Cavia porcellus [3]): 10%; IC50 (Substance-P receptor [4]): 6.8 nM
37 | CN(C)C(=O)c1ccccc1NC(=O)N1CCC[C@H]1C(=O)N[C@@H](Cc1ccc2ccccc2c1)C(=O)N(C)Cc1ccccc1 | 6.1 nM | –
38 | CN(C(=O)[C@H](Cc1ccccc1)NC(=O)[C@@H]1CCCN1C(=S)NCc1ccccc1Cl)c1ccccc1 | – | IC50 (Substance-P receptor [1]): 100000 nM
39 | CN(Cc1ccccc1)C(=O)[C@H](Cc1ccc2ccccc2c1)NC(=O)[C@@H]1CCCN1C(=O)Nc1ccc(C#N)cc1 | 1.1 nM | inhibition in vivo at 30 mg/kg (Cavia porcellus [3]): 32%; IC50 (Substance-P receptor [4]): 2.4 nM
40 | Cc1ccccc1C/N=C(\S)N1CCC[C@H]1C(=O)N[C@@H](Cc1ccccc1)C(=O)N(C)Cc1ccccc1 | – | IC50 (Substance-P receptor [1]): 410 nM
41 | CN(Cc1cccc2ccccc12)C(=O)[C@H](Cc1ccccc1)NC(=O)[C@@H]1CCCN1C(=S)NCc1ccccc1Cl | 17.1 nM | –
42 | CN(Cc1ccc2ccccc2c1)C(=O)[C@H](Cc1ccccc1)NC(=O)[C@@H]1CCCN1/C(S)=N/Cc1ccccc1Cl | 36 nM | –
43 | CN(Cc1ccccc1)C(=O)[C@H](Cc1ccc2ccccc2c1)NC(=O)[C@@H]1CCCN1C(=N)NCc1ccccc1Cl | 0.5 nM | –
44 | CN(Cc1ccccc1)C(=O)[C@H](Cc1ccccc1)NC(=O)[C@@H]1CCCN1C(=S)NCc1ccccc1Br | 29.7 nM | –
45 | CN(Cc1ccccc1)C(=O)[C@H](Cc1ccccc1)N(C)C(=O)[C@@H]1CCCN1/C(S)=N/Cc1ccccc1Cl | 38 nM | –
46 | CN(Cc1ccccc1)C(=O)[C@H](Cc1ccc2ccccc2c1)NC(=O)[C@@H]1CCCN1C(=O)NCc1ccccc1Cl | 2.3 nM | –
47 | CN(Cc1ccccc1)C(=O)[C@H](Cc1ccc2ccccc2c1)NC(=O)[C@@H]1CCCN1C(=O)Nc1ccccc1N | – | IC50 (Substance-P receptor [4]): 21 nM
48 | COC(=O)c1ccccc1NC(=O)N1CCC[C@H]1C(=O)N[C@@H](Cc1ccc2ccccc2c1)C(=O)N(C)Cc1ccccc1 | 0.3 nM | IC50 (Substance-P receptor [4]): 6 nM
49 | CN(CCc1c[nH]c2ccccc12)C(=O)[C@H](Cc1ccccc1)NC(=O)[C@@H]1CCCN1/C(S)=N/Cc1ccccc1Cl | 48 nM | –
50 | O=C(NCCc1c[nH]c2ccccc12)[C@H](Cc1ccccc1)NC(=O)[C@@H]1CCCN1C(=S)NCc1ccccc1Cl | – | IC50 (Substance-P receptor [1]): 3700 nM
51 | CN(Cc1ccccc1)C(=O)[C@H](Cc1ccccc1)NC(=O)[C@@H]1CCCN1/C(S)=N/Cc1c(Cl)cccc1Cl | 25.9 nM | –
52 | CNC(=O)c1ccccc1NC(=O)N1CCC[C@H]1C(=O)N[C@@H](Cc1ccc2ccccc2c1)C(=O)N(C)Cc1ccccc1 | 3.8 nM | IC50 (Substance-P receptor [4]): 3 nM
53 | CN(Cc1ccccc1)C(=O)[C@H](Cc1ccccc1)NC(=O)[C@@H]1CCCN1C(=S)NCc1ccccc1Cl | 29.9 nM | –
54 | CN(Cc1ccccc1)C(=O)[C@H](Cc1ccccc1)NC(=O)[C@@H]1CCCN1C(=S)Nc1ccccc1 (single isomer, unassigned) | 80 nM | –
